Measured values published in ChEMBL document CHEMBL3763088, “Design, synthesis, and biological evaluation of water-soluble amino acid prodrug conjugates derived from combretastatin, dihydronaphthalene, and benzosuberene-based parent vascular disrupting agents” (Bioorg Med Chem, 2016).

Experiments:
[1] = Cytotoxicity against human SKOV3 cells assessed as growth inhibition after 48 hrs by SRB assay; type: functional, SK-OV-3
In short: (§1)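 Cells kept at 37 °C, 5% CO2, up to passage 15. Plated at 7500 cells/well in DMEM with 5% FBS and 1% gentamycin, grown 24 h, then given 10-fold serial dilutions for 48 h. Fixed with 10% TCA (final), SRB-stained, read at 540 nm, normalized at 630 nm. GI50 is the concentration halving net protein staining versus controls, taken from optical density data.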

[2] = Cytotoxicity against human DU145 cells assessed as growth inhibition after 48 hrs by SRB assay; type: functional, DU-145; in short: as §1
NCI-H460 [3] = assay: Cytotoxicity against human NCI-H460 cells assessed as growth inhibition after 48 hrs by SRB assay; type: functional; in short: as §1
[4] = Retention time of the compound by HPLC analysis; type: physicochemical
In short: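 Reversed-phase C18 HPLC (4.6 × 150 mm, 5 μm) at 25 °C with diode-array detection at 190–400 nm. Acetonitrile against water or 0.1% TFA/water. Gradient 10% to 100% acetonitrile over 40 min, or in method C 10% acetonitrile for 5 min then to 100% over 5–25 min, at 1.0 mL/min.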

Tubulin = Tubulin (Bos taurus, UniProt Q6B856+Q862L2+Q862F3); assay: Inhibition of bovine brain tubulin polymerization preincubated for 15 mins by spectrophotometric analysis
In short: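 Purified bovine brain tubulin, 1.0 mg/mL (10 μM), in 0.8 M monosodium glutamate pH 6.6 with 4% DMSO and varied compound. Temperature jumped from 0 to 30 °C; turbidity at 350 nm followed for 20 min.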

Tubulin (Bos taurus) = Tubulin (Bos taurus) (UniProt Q6B856+Q862L2+Q862F3); assay: Displacement of [3H]colchicine from bovine brain tubulin at 5 uM after 10 mins by scintillation counting analysis
In short: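 1.0 μM tubulin with 5.0 μM [3H]colchicine and inhibitor at 1.0 or 5.0 μM. Buffer: 5% DMSO, 1.0 M monosodium glutamate pH 6.6, 0.5 mg/mL BSA, 0.1 M glucose-1-phosphate, 1.0 mM MgCl2, 1.0 mM GTP. Incubated 10 min at 37 °C, stopped with ice-cold water, collected on DEAE-cellulose filters and scintillation counted. Corrected for filter binding without tubulin; % inhibition against no-inhibitor controls.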

Leucine aminopeptidase [5] = molecular target: T1, Leucine aminopeptidase (Sus scrofa, UniProt Q29571); assay: Prodrug conversion assessed as porcine leucine aminopeptidase-mediated compound cleavage by HPLC analysis; type: ADME; details: pig
T1 sequence (Q29571 whole entry): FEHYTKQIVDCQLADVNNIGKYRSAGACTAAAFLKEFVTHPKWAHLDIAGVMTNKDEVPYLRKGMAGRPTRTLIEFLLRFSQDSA
In short: (§2)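 Porcine kidney microsomal LAP; units defined with 24 mM L-leucine p-nitroanilide in 50 mM sodium phosphate pH 7.2 at 37 °C. Enzyme preincubated in the same buffer at 37 °C, then substrate added. Aliquots were quenched with acetonitrile on ice, centrifuged and run on C18 HPLC (acetonitrile/water, 0.05% TFA, 1.0 mL/min, 22 °C, diode-array UV). Cleavage % from the parent/prodrug peak-area ratio; amounts from calibration curves.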

Leucine aminopeptidase [6] = molecular target: T1, Leucine aminopeptidase; assay: Activity at porcine leucine aminopeptidase by HPLC analysis; type: ADME; details: pig; in short: as §2
MDA-MB-231 [7] = assay: Induction of tumor-specific vascular damage in luciferase expressing human MDA-MB-231 cells xenografted in SCID mouse assessed as reduction in light emission at 15 mg/kg at 24 hrs post dose by bioluminescence imaging assay (reference value: 24%); type: functional; details: MDA-MB-231, 24 h
MDA-MB-231 [8] = assay: Induction of tumor-specific vascular damage in luciferase expressing human MDA-MB-231 cells xenografted in SCID mouse assessed as reduction in light emission at 10 mg/kg at 24 hrs post dose by bioluminescence imaging assay (reference value: 24%); type: functional; details: MDA-MB-231, 24 h
MDA-MB-231 [9] = assay: Induction of tumor-specific vascular damage in luciferase expressing human MDA-MB-231 cells xenografted in SCID mouse assessed as reduction in light emission at 15 mg/kg at 4 hrs post dose by bioluminescence imaging assay (reference value: 22%); type: functional; details: MDA-MB-231, 4 h
MDA-MB-231 [10] = assay: Induction of tumor-specific vascular damage in luciferase expressing human MDA-MB-231 cells xenografted in SCID mouse assessed as reduction in light emission at 10 mg/kg at 4 hrs post dose by bioluminescence imaging assay (reference value: 22%); type: functional; details: MDA-MB-231, 4 h
Leucine aminopeptidase [11] = molecular target: T1, Leucine aminopeptidase; assay: Prodrug conversion assessed as porcine leucine aminopeptidase-mediated compound cleavage after 24 hrs using 3.6 units of enzyme by HPLC analysis; type: ADME; details: pig; in short: as §2
[12] = Cytotoxicity against human SKOV3 cells assessed as growth inhibition using compound dissolved in DMSO after 48 hrs by SRB assay; type: functional; details: SK-OV-3, 48 h; in short: as §1
[13] = Cytotoxicity against human DU145 cells assessed as growth inhibition using compound dissolved in water after 48 hrs by SRB assay; type: functional; details: DU-145, 48 h; in short: as §1
[14] = Cytotoxicity against human SKOV3 cells assessed as growth inhibition using compound dissolved in water after 48 hrs by SRB assay; type: functional; details: SK-OV-3, 48 h; in short: as §1
[15] = Cytotoxicity against human DU145 cells assessed as growth inhibition using compound dissolved in DMSO after 48 hrs by SRB assay; type: functional; details: DU-145, 48 h; in short: as §1
NCI-H460 [16] = assay: Cytotoxicity against human NCI-H460 cells assessed as growth inhibition using compound dissolved in water after 48 hrs by SRB assay; type: functional; details: NCI-H460, 48 h; in short: as §1
NCI-H460 [17] = assay: Cytotoxicity against human NCI-H460 cells assessed as growth inhibition using compound dissolved in DMSO after 48 hrs by SRB assay; type: functional; details: NCI-H460, 48 h; in short: as §1

Row | Structure (SMILES) | GI50 [1] | GI50 ([2]; Homo sapiens, DU-145, 48 h) | GI50 (NCI-H460 [3]; Homo sapiens, NCI-H460, 48 h) | Drug metabolism (Leucine aminopeptidase [5]) | GI50 [2] | GI50 (NCI-H460 [3]) | also measured
1 | COc1ccc2c(c1NC(=O)CN)CCC=C2c1cc(OC)c(OC)c(OC)c1 | 13.8 nM | 50.1 nM | 36.5 nM | – | – | – | –
2 | COc1ccc2c(c1N)CCC=C2c1cc(OC)c(OC)c(OC)c1 | – | – | – | – | – | – | Retention_time [4]: 12.1 min
3 | COc1ccc2c(c1NC(=O)[C@@H](N)CO)CCCC=C2c1cc(OC)c(OC)c(OC)c1 | – | > 81300 nM | 45900 nM | – | – | – | GI50 ([1]; Homo sapiens, SK-OV-3, 48 h): 44900 nM
4 | COc1ccc2c(c1N)CCCC=C2c1cc(OC)c(OC)c(OC)c1 | – | 2.26 nM | 1.85 nM | – | – | – | GI50 ([1]; Homo sapiens, SK-OV-3, 48 h): 0.137 nM; IC50 (Tubulin): 1300 nM; inhibition (Tubulin (Bos taurus)): 82%
5 | COc1ccc(/C=C/c2cc(OC)c(OC)c(OC)c2)c(NC(=O)[C@H](N)CO)c1.Cl | – | 4550 nM | 2240 nM | 90% | – | – | GI50 ([1]; Homo sapiens, SK-OV-3, 48 h): 2290 nM
6 | COc1ccc(/C=C\c2cc(OC)c(OC)c(OC)c2)c(NC(=O)[C@@H](N)CO)c1NC(=O)[C@@H](N)CO.Cl.Cl | > 86600 nM | – | – | metabolite_notdetected | > 86600 nM | > 86600 nM | –
7 | COc1ccc(/C=C\c2cc(OC)c(OC)c(OC)c2)cc1NC(=O)[C@@H](N)CO [OMBRABULIN] | 9.02 nM | – | – | 95% | 16.4 nM | 24.1 nM | IC50 (Tubulin): 14000 nM
8 | COc1ccc(/C=C\c2cc(OC)c(OC)c(OC)c2)c(N)c1 | 26.6 nM | 33.1 nM | 40.1 nM | – | – | – | IC50 (Tubulin): 1100 nM; Retention_time [4]: 31.29 min
9 | COc1ccc2c(c1NC(=O)CN)CCCC=C2c1cc(OC)c(OC)c(OC)c1.Cl | 203 nM | – | – | 100% | 773 nM | 567 nM | Activity (Leucine aminopeptidase [6]): 0.12 µM/min
10 | COc1ccc2c(c1NC(=O)CN)CCC=C2c1cc(OC)c(OC)c(OC)c1.Cl | 48.5 nM | – | – | 100% | 58.5 nM | 42 nM | inhibition in vivo at 15 mg/kg (MDA-MB-231 [7]): 90%; Activity (Leucine aminopeptidase [6]): 15.5 µM/min; inhibition in vivo at 10 mg/kg (MDA-MB-231 [8]): 55%; inhibition in vivo at 15 mg/kg (MDA-MB-231 [9]): 97%; inhibition in vivo at 10 mg/kg (MDA-MB-231 [10]): 70%
11 | COc1ccc2c(c1NC(=O)CN)CCCC=C2c1cc(OC)c(OC)c(OC)c1 | – | 507 nM | 566 nM | – | – | – | GI50 ([1]; Homo sapiens, SK-OV-3, 48 h): 195 nM
12 | COc1ccc(/C=C\c2cc(OC)c(OC)c(OC)c2)c(NC(=O)[C@@H](N)CO)c1.Cl | 51.6 nM | – | – | 62% | 48.4 nM | 31.7 nM | Activity (Leucine aminopeptidase [6]): 1.2 µM/min
13 | COc1ccc2c(c1NC(=O)[C@@H](N)CO)CCC=C2c1cc(OC)c(OC)c(OC)c1.Cl | 11600 nM | – | – | < 10% | 26000 nM | 18600 nM | Drug metabolism (Leucine aminopeptidase [11]): < 10%
14 | COc1ccc(/C=C/c2cc(OC)c(OC)c(OC)c2)c(NC(=O)CN)c1.Cl | – | – | – | 100% | – | – | GI50 [12]: 427 nM; GI50 [13]: 674 nM; GI50 [14]: 426 nM; GI50 [15]: 630 nM; GI50 (NCI-H460 [16]): 380 nM; GI50 (NCI-H460 [17]): 418 nM
